Assay outcomes: PubChem, several laboratories
In the library only some 2.6% were active in any assay of this set; here they are far more common.
SKN-1 inh – blocks SKN-1 activity in C. elegans | inhibition, % at 21.8 µM | 360,000 compounds, 0.49% hits | C. elegans VP596 Pgst-4::GFP/RFP ratio, acrylamide-induced, 24 h;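 active = interference check ratio from 0.5 to 1.5 plus GFP to RFP signal ratio inhibition reaching or exceeding a fixed threshold, cut at about 30% in these data, passing the limit was not always enough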
Rin1 Abl inh – human Rin1-Abl interaction inhibition; TR-FRET Rin1/Abl binding, biochemical; inhibition, % at 7.35 µM; 360,000 compounds, 0.4% hits; in the data active = inhibition above about 5%, passing the limit was not always enough
T cell modulator – T cell immune modulators affecting CD8 T cell-vesicle binding; 330,000 compounds, 0.068% hits; response (vesicle binding), % at 7 µM; AID 2052; 2C CD8+ T cell-vesicle binding, flow cytometry; stronger effect = lower value;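 active = response, share of CD8 T cells binding vesicles, and their 90th percentile fluorescence all below set limits, cut at about 80% in these data, passing the limit was not always enough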;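 note: values below 100% mean blocked vesicle binding to the CD8+ T cells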
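System: murine 2C transgenic CD8+ T lymphocytes; also added: QL9-loaded Drosophila micro-vesicles; times: binding 1.5 h at 37 °C; measured by: flow cytometry, PE anti-B7-1 (FL2) versus Alexa647 anti-CD8 (FL8), PFA-fixed; control set: Peptide-free naked vesicles (low) and QL9 vesicles with 0.7% DMSO vehicle (high)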
GRK2 inh – blocks RNA aptamer binding to human GRK2. P25098. bead flow cytometry, FAM-aptamer displacement from GRK2. inhibition of aptamer binding, % at 10 µM. 330,000 compounds, 0.59% hits;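 active = inhibition of aptamer binding above 40%, roughly 3 SD of noise, on plates passing a quality check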;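 note: median bead fluorescence of bound FAM aptamer so fluorescent compounds give negative values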
Myeloid diff MLP – compounds promoting myeloid differentiation. ER-HoxA9 myeloid progenitors, lysozyme-GFP differentiation, flow cytometry. calls only at 10 µM. 360,000 compounds, 1% hits;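 active = normalized GFP-positive differentiation at or above the plate's own cutoff, the solvent-only control mean plus 3 SD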;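 note: cells exposed to compound for four days before flow analysis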
Rce1 inh – inhibitors of yeast Ras-converting enzyme | Q03530 | yeast membranes, quenched prenylated peptide cleavage fluorescence | calls only | 290,000 compounds, 0.27% hits | AID 2563;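 active = fall in fluorescence gain of 50% or more versus controls, with final raw signal at or below 3038400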;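 note: plate controls were neutral control wells for no effect and wells lacking membranes for full effect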
Rin1 Abl conf – Rin1-Abl interaction inhibition confirmation. shares compounds with Rin1 Abl inh. TR-FRET Rin1-Abl binding, purified proteins. inhibition, % at 7.35 µM. 1,300 compounds, 49% hits
GFP quencher – GFP fluorescence interference artifact; AID 602125; shares compounds with Rin1 Abl inh; inhibitors/quenchers counterscreen; 1,300 compounds, 8.5% hits; inhibition, % at 6.75 µM;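 note: ABL1-eGFP fusion protein alone without its partner RIN1-SBP; 0% = protein with vehicle and 100% = wells lacking protein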
GFP quench dose – GFP fluorescence interference dose response. GFP fluorescence interference/quenching counterscreen. shares compounds with Rin1 Abl inh. IC50, µM. 230 tested, under 10 active; call rule not given here;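 note: ABL1-eGFP fusion protein alone without its RIN1 binding partner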
Numbers without * were called inactive. Cut-off read from the data, not from the text of the source, unless noted: active = inhibition above about 6.5%; inactive = the rest.

COc1ccc(NC(=O)CCS(=O)(=O)c2cccc3nonc23)cc1 was read as SKN-1 inh -3, Rin1 Abl inh 4, T cell modulator 175, GRK2 inh 1, Myeloid diff MLP inactive and Rce1 inh inactive.
`COc1ccc(-c2cc(C(F)(F)F)c(C#N)c(SCC(=O)O)n2)cc1` gave SKN-1 inh 8, Rin1 Abl inh -1, T cell modulator 341, GRK2 inh 0 and Myeloid diff MLP inactive.
Screening O=C(CC1C(=O)NCCN1Cc1ccc(F)cc1)NCCOc1cccnc1 (centres undefined) returned SKN-1 inh 16, Rin1 Abl inh -2, T cell modulator 235, GRK2 inh 0, Myeloid diff MLP inactive and Rce1 inh inactive.
`O=C(NCCc1ccc(Cl)cc1)C1CC(=O)N(C2CCCC2)C1` (centres undefined) gave SKN-1 inh 4, Rin1 Abl inh 15*, T cell modulator 256, GRK2 inh 1, Myeloid diff MLP inactive, Rce1 inh inactive, Rin1 Abl conf -1 and GFP quencher 2.
Cc1cccc(N(Cc2ccccc2)C(=O)CN2C(=O)NC3(CCCCC3C)C2=O)c1 (centres undefined) was read as SKN-1 inh -8, Rin1 Abl inh 1, T cell modulator inactive, GRK2 inh 4 and Myeloid diff MLP inactive.
Screening COCCN(C(=O)c1ccc(N2CCCC2=O)cc1)c1c(N)n(Cc2ccccc2)c(=O)[nH]c1=O returned SKN-1 inh -4, Rin1 Abl inh 0, T cell modulator 216, GRK2 inh 8 and Myeloid diff MLP inactive.
Screening C=C1C(=O)[C@]23C[C@H]1CCC2[C@]1(C)CCC[C@@](C)(C(=O)O)C1C[C@@H]3O (some centres undefined) returned SKN-1 inh 4, Rin1 Abl inh -1 and Myeloid diff MLP inconclusive.
`C[C@H](CO)N1C[C@H](C)[C@@H](CN(C)Cc2ccc(-c3ccccc3)cc2)Oc2c(NS(=O)(=O)c3ccccc3)cccc2C1=O` gave SKN-1 inh 3, Rin1 Abl inh 14*, T cell modulator 367, GRK2 inh 3, Myeloid diff MLP inactive, Rin1 Abl conf 9.6* and GFP quencher 0.
Screening O=C(CCn1cnnn1)N1CCCC(Nc2ccc(F)cc2)C1 (centres undefined) returned SKN-1 inh -6, Rin1 Abl inh -1, T cell modulator 268, GRK2 inh 5, Myeloid diff MLP inactive and Rce1 inh inactive.
`Cn1cc(SCC(=O)Nc2nc3ccccc3s2)c2ccccc21` gave SKN-1 inh -2, Rin1 Abl inh 7.0*, T cell modulator 179, GRK2 inh 0, Myeloid diff MLP inactive, Rce1 inh inactive, Rin1 Abl conf -2 and GFP quencher 2.
O=C(c1ccccc1)c1ccc2nc(-c3ccc(NC(=O)c4ccccc4Br)cc3)[nH]c2c1 was read as SKN-1 inh 6, Rin1 Abl inh -3, T cell modulator 500, GRK2 inh 0, Myeloid diff MLP inactive and Rce1 inh inactive.
CCCC/C(C)=N/NC(=O)CN(c1ccc(Br)cc1)S(=O)(=O)c1ccccc1 was read as SKN-1 inh 13, Rin1 Abl inh 1, T cell modulator 770, GRK2 inh 1, Myeloid diff MLP inactive and Rce1 inh inactive.
`Cc1ccc(C2N(c3cccc(Cl)c3)C(=O)N3CCCN23)cc1` (centres undefined) gave SKN-1 inh 6, Rin1 Abl inh 29*, T cell modulator 252, GRK2 inh 0, Myeloid diff MLP inactive, Rce1 inh inactive, Rin1 Abl conf 30*, GFP quencher -1 and GFP quench dose >68.
O=S(=O)(c1ccc2c(c1)oc1ccccc12)N1CCOCC1 was read as SKN-1 inh -7, Rin1 Abl inh 8.5*, T cell modulator 543, GRK2 inh 3, Myeloid diff MLP inactive, Rce1 inh inactive, Rin1 Abl conf -1 and GFP quencher 1.
